Laboratory results reported in ChEMBL document CHEMBL3414427, “Structure-activity relationships of 3-O-β-chacotriosyl ursolic acid derivatives as novel H5N1 entry inhibitors” (Eur J Med Chem, 2015).
Active and inactive are the calls of the source. The rule behind the calls is not given here.

Experiments:
[1] = Cytotoxicity against MDCK cells; format: cell-based, Canis lupus familiaris; conditions: dog
In short: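 MDCK cells (ATCC) grown in DMEM containing glutamine, supplemented with 10% fetal calf serum. CC50 is the mean of three independent assays.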

cells = format: functional, cell-based, Influenza A virus (A/Thailand/Kan353/2004(H5N1)); conditions: Influenza A virus, MDCK, 48 h
[2] = target: Neuraminidase (Influenza A virus) (UniProt A5Z252); assay: Inhibition of Influenza A virus (H5N1) neuraminidase N1 at 20 microg/ml after 30 mins by fluorescence based assay
In short: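 Fluorescence-based kit assay with purified N1-type neuraminidase in detection buffer. Test compound was added, then neuraminidase substrate. Incubated at 37 °C for 30 min; fluorescence read at excitation 340 nm and emission 535 nm.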

[3] = tested on: Vesicular stomatitis virus; assay: Antiviral activity against VSV-G enveloped pseudovirus; format: functional, organism-based
In short: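 VSV-G pseudotyped particles (negative control), incubated with compound instead of H5N1 pseudovirus. MDCK cells (ATCC; DMEM with glutamine plus 10% FCS), seeded at 10⁴/well and grown overnight, then infected and incubated a further 48 h. Cells were PBS-washed and lysed, and luciferase activity was read by luminometer after adding substrate.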

Row | SMILES | CC50 [1] [µM] | IC50 (cells) [µM] | inhibition [2] | inhibition [3]
1 | C[C@H]1[C@H](C)CC[C@]2(C(=O)O)CC[C@]3(C)C(=CC[C@@H]4[C@@]5(C)CC[C@H](O[C@@H]6O[C@H](CO)[C@@H](O[C@@H]7O[C@@H](C)[C@H](O)[C@@H](O)[C@H]7O)[C@H](O)[C@H]6O[C@@H]6O[C@@H](C)[C@H](O)[C@@H](O)[C@H]6O)C(C)(C)[C@@H]5CC[C@]43C)[C@H]12 | 26.2 | 10.1 | – | –
2 | CCCOC(=O)[C@]12CC[C@@H](C)[C@H](C)[C@H]1C1=CC[C@@H]3[C@@]4(C)CC[C@H](O[C@@H]5O[C@H](CO)[C@@H](O[C@@H]6O[C@@H](C)[C@H](O)[C@@H](O)[C@H]6O)[C@H](O)[C@H]5O[C@@H]5O[C@@H](C)[C@H](O)[C@@H](O)[C@H]5O)C(C)(C)[C@@H]4CC[C@@]3(C)[C@]1(C)CC2 | 19.2 | 2.3 | – | –
3 | CCN(CC)C(=O)[C@]12CC[C@@H](C)[C@H](C)[C@H]1C1=CC[C@@H]3[C@@]4(C)CC[C@H](O[C@@H]5O[C@H](CO)[C@@H](O[C@@H]6O[C@@H](C)[C@H](O)[C@@H](O)[C@H]6O)[C@H](O)[C@H]5O[C@@H]5O[C@@H](C)[C@H](O)[C@@H](O)[C@H]5O)C(C)(C)[C@@H]4CC[C@@]3(C)[C@]1(C)CC2 | 47 | 1.41 | – | –
4 | CNC(=O)[C@]12CC[C@@H](C)[C@H](C)[C@H]1C1=CC[C@@H]3[C@@]4(C)CC[C@H](O[C@@H]5O[C@H](CO)[C@@H](O[C@@H]6O[C@@H](C)[C@H](O)[C@@H](O)[C@H]6O)[C@H](O)[C@H]5O[C@@H]5O[C@@H](C)[C@H](O)[C@@H](O)[C@H]5O)C(C)(C)[C@@H]4CC[C@@]3(C)[C@]1(C)CC2 | > 200 | 22.5 | – | –
5 | COC(=O)[C@]12CCC(C)(C)C[C@H]1C1=CC[C@@H]3[C@@]4(C)CC[C@H](O[C@@H]5O[C@H](CO)[C@@H](O[C@@H]6O[C@@H](C)[C@H](O)[C@@H](O)[C@H]6O)[C@H](O)[C@H]5O[C@@H]5O[C@@H](C)[C@H](O)[C@@H](O)[C@H]5O)C(C)(C)[C@@H]4CC[C@@]3(C)[C@]1(C)CC2 | 16.9 | 3.74 | – | –
6 | COC(=O)[C@]12CC[C@@H](C)[C@H](C)[C@H]1C1=CC(=O)[C@@H]3[C@@]4(C)CC[C@H](O[C@@H]5O[C@H](CO)[C@@H](O[C@@H]6O[C@@H](C)[C@H](O)[C@@H](O)[C@H]6O)[C@H](O)[C@H]5O[C@@H]5O[C@@H](C)[C@H](O)[C@@H](O)[C@H]5O)C(C)(C)[C@@H]4CC[C@@]3(C)[C@]1(C)CC2 | 38.4 | 5.68 | – | –
7 | O=C(NCCN1CCCCC1)c1cc(F)cc(C(F)(F)F)c1 | 1480 | 4.45 | – | –
8 | C[C@H]1[C@H](C)CC[C@]2(C(=O)OC3CCCC3)CC[C@]3(C)C(=CC[C@@H]4[C@@]5(C)CC[C@H](O[C@@H]6O[C@H](CO)[C@@H](O[C@@H]7O[C@@H](C)[C@H](O)[C@@H](O)[C@H]7O)[C@H](O)[C@H]6O[C@@H]6O[C@@H](C)[C@H](O)[C@@H](O)[C@H]6O)C(C)(C)[C@@H]5CC[C@]43C)[C@H]12 | 24.2 | 4.91 | – | –
9 | COC(=O)[C@]12CC[C@@H](C)[C@H](C)[C@H]1C1=CC[C@@H]3[C@@]4(C)CC[C@@H](O[C@@H]5O[C@H](CO)[C@@H](O[C@@H]6O[C@@H](C)[C@H](O)[C@@H](O)[C@H]6O)[C@H](O)[C@H]5O[C@@H]5O[C@@H](C)[C@H](O)[C@@H](O)[C@H]5O)C(C)(C)[C@@H]4CC[C@@]3(C)[C@]1(C)CC2 | > 200 | 1.33 | inactive | inactive
10 | CCOC(=O)[C@]12CC[C@@H](C)[C@H](C)[C@H]1C1=CC[C@@H]3[C@@]4(C)CC[C@H](O[C@@H]5O[C@H](CO)[C@@H](O[C@@H]6O[C@@H](C)[C@H](O)[C@@H](O)[C@H]6O)[C@H](O)[C@H]5O[C@@H]5O[C@@H](C)[C@H](O)[C@@H](O)[C@H]5O)C(C)(C)[C@@H]4CC[C@@]3(C)[C@]1(C)CC2 | 19.1 | 1.16 | – | –
11 | CCCCCOC(=O)[C@]12CC[C@@H](C)[C@H](C)[C@H]1C1=CC[C@@H]3[C@@]4(C)CC[C@H](O[C@@H]5O[C@H](CO)[C@@H](O[C@@H]6O[C@@H](C)[C@H](O)[C@@H](O)[C@H]6O)[C@H](O)[C@H]5O[C@@H]5O[C@@H](C)[C@H](O)[C@@H](O)[C@H]5O)C(C)(C)[C@@H]4CC[C@@]3(C)[C@]1(C)CC2 | 20.1 | 3.72 | – | –
12 | C[C@H]1[C@H](C)CC[C@]2(C(=O)N(C)C)CC[C@]3(C)C(=CC[C@@H]4[C@@]5(C)CC[C@H](O[C@@H]6O[C@H](CO)[C@@H](O[C@@H]7O[C@@H](C)[C@H](O)[C@@H](O)[C@H]7O)[C@H](O)[C@H]6O[C@@H]6O[C@@H](C)[C@H](O)[C@@H](O)[C@H]6O)C(C)(C)[C@@H]5CC[C@]43C)[C@H]12 | 48.6 | 0.98 | inactive | inactive
13 | COC(=O)[C@]12CC[C@@H](C)[C@H](C)[C@H]1C1=CC[C@@H]3[C@@]4(C)CC[C@H](O[C@@H]5O[C@H](CO)[C@@H](O[C@@H]6O[C@@H](C)[C@H](O)[C@@H](O)[C@H]6O)[C@H](O)[C@H]5O[C@@H]5O[C@@H](C)[C@H](O)[C@@H](O)[C@H]5O)C(C)(C)[C@@H]4CC[C@@]3(C)[C@]1(C)CC2 | 13 | 1.02 | inactive | inactive
14 | C=CCOC(=O)[C@]12CC[C@@H](C)[C@H](C)[C@H]1C1=CC[C@@H]3[C@@]4(C)CC[C@H](O[C@@H]5O[C@H](CO)[C@@H](O[C@@H]6O[C@@H](C)[C@H](O)[C@@H](O)[C@H]6O)[C@H](O)[C@H]5O[C@@H]5O[C@@H](C)[C@H](O)[C@@H](O)[C@H]5O)C(C)(C)[C@@H]4CC[C@@]3(C)[C@]1(C)CC2 | 21.8 | 34 | – | –
15 | C=C(C)[C@@H]1CC[C@]2(C(=O)OC)CC[C@]3(C)[C@H](CC[C@@H]4[C@@]5(C)CC[C@H](O[C@@H]6O[C@H](CO)[C@@H](O[C@@H]7O[C@@H](C)[C@H](O)[C@@H](O)[C@H]7O)[C@H](O)[C@H]6O[C@@H]6O[C@@H](C)[C@H](O)[C@@H](O)[C@H]6O)C(C)(C)[C@@H]5CC[C@]43C)[C@H]12 | 33.9 | 2.08 | – | –
16 | COC(=O)[C@@]1(C)CC[C@]2(C)CC[C@]3(C)C(=CC(=O)[C@@H]4[C@@]5(C)CC[C@H](O[C@@H]6O[C@H](CO)[C@@H](O[C@@H]7O[C@@H](C)[C@H](O)[C@@H](O)[C@H]7O)[C@H](O)[C@H]6O[C@@H]6O[C@@H](C)[C@H](O)[C@@H](O)[C@H]6O)C(C)(C)[C@@H]5CC[C@]43C)[C@@H]2C1 | 17.1 | 4.93 | – | –
